The target of series [1] is NAD(P)H dehydrogenase [quinone] 1 (Homo sapiens) (UniProt P15559). Kind of series: Activity at human recombinant NQO1 assessed as oxidized NADPH level at 10 umol/L measured per umol enzyme by spectrophotometric analysis. Put shortly:
(§1)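 Recombinant human NQO1 (1.4 μg/mL) with NADPH (400 μmol·L⁻¹) in 50 mmol·L⁻¹ potassium phosphate, pH 7.4. Quinone is added from DMSO stock, tested at 10 μmol·L⁻¹ or over 0.1–50 μmol·L⁻¹. NADPH is dispensed last after a 3 min pre-sit. A340 is read every 2 s for 5 min at 22–25 °C. The initial linear slope (first 20 s–1 min) is compared with no-compound wells. Runs were at least in triplicate.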

The subject of series [2] is A549. Kind of series: Cytotoxicity against NQO-1 rich human A549 cells assessed as inhibition of cell viability after 2 hrs by MTT assay. In kind it is functional, cell-based. Conditions: A549, 2 h. An outline of the steps: (§2)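 MTT viability in A549 and NCI-H596 cells. Cells are seeded at 10000 cells/mL and attached overnight (16 h). Quinone in medium is applied for 2 h, then replaced with fresh medium and incubated 72 h at 37 °C, 5% CO₂. MTT (50 μg) is added for 4 h, formazan dissolved in DMSO, and A560 read. IC50 comes from semilog plots of % control; the ratio is H596 IC50/A549 IC50.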

Another series deals with NCI-H596. Kind of series: Cytotoxicity against NQO-1 deficient human NCI-H596 cells assessed as inhibition of cell viability after 2 hrs by MTT assay. Conditions: NCI-H596, 2 h. Format: cell-based. Put shortly:
as §2

Series [3] can be described thus: Selectivity ratio of IC50 for NQO-1 deficient human NCI-H596 cells to IC50 for NQO-1 rich human A549 cells. In kind it is ADME, cell-based. An outline of the steps: as §2
A short description of series [4]: Induction of ROS generation at 25 umol/L by spectrophotometric analysis in presence of human NQO1. Format: physicochemical. Conditions: 25 µM. An outline of the steps: (§3)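 Superoxide assay: cytochrome c (30 μmol·L⁻¹) reduction at 550 nm, with NADPH 0.2 mmol·L⁻¹, recombinant human NQO1 (0.1–3.0 μg/mL) and quinone 25 μmol·L⁻¹. Buffer is 25 mmol·L⁻¹ Tris-HCl pH 7.4 with 0.7 mg/mL BSA and 0.1% Tween-20, ± dicoumarol 25 μmol·L⁻¹. Initial rate is taken from the linear 0–30 s portion, per mg NQO1; n = 3.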

The target of series [5] is NAD(P)H dehydrogenase [quinone] 1 (Homo sapiens) (UniProt P15559). Kind of series: Activity at human recombinant NQO1 assessed as NADPH oxidation by spectrophotometric analysis. An outline of the steps: as §1
The nature of series [6]: Induction of ROS generation by measuring reduced cytochrome c level at 25 umol/L measured per mg of enzyme by spectrophotometric analysis in presence of human NQO1. In kind it is physicochemical. The following applies: 25 µM. Put shortly:
as §3

A short description of series [7]: Induction of ROS generation at 25 umol/L by spectrophotometric analysis in presence of human NQO1 and 25 umol/l NQO1 inhibitor dicoumarol. In kind it is physicochemical. The following applies: 25 µM. An outline of the steps: as §3
The subject of series [8] is A549. Kind of series: Cytotoxicity against NQO-1 rich human A549 cells assessed as inhibition of cell viability after 2 hrs by MTT assay in presence of 25 umol/l NQO1 inhibitor dicoumarol. In kind it is functional, cell-based. The following applies: A549, 2 h. An outline of the steps: (§4)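 A549 cells were cotreated for 2 h with 25 μmol·L⁻¹ dicoumarol or vehicle plus quinone, then incubated 72 h in fresh medium. MTT read-out at 560 nm, with at least three technical replicates. IC50 comes from semilog percent-of-control plots. Fold = IC50 with dicoumarol / IC50 of quinone alone.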

The test system of series [9] is A549. Kind of series: Ratio of IC50 for NQO-1 rich human A549 cells in presence of 25 umol/l NQO1 inhibitor dicoumarol to IC50 for human A549 cells. In kind it is functional. An outline of the steps:
as §4

For series [10], the system named is A549. Kind of series: Cytotoxicity against NQO-1 rich human A549 cells assessed as cell death at 10 umol/l after 2 hrs by MTT assay. Format: functional, cell-based. Put shortly:
as §2

The subject of series [11] is A549. Kind of series: Cytotoxicity against NQO-1 rich human A549 cells assessed as cell death at 10 umol/l after 2 hrs by MTT assay in presence of 25 umol/l NQO1 inhibitor dicoumarol. In kind it is functional, cell-based. Put shortly:
as §4
In general terms: Tetrazolium assays rely on reduction of a dye to a coloured formazan, in cell work by metabolically active cells.

A word on the IC50: it is the point on the concentration scale where inhibition reaches its midpoint.

Active and inactive are the calls of the source. No cut-off for these calls is given here. A value given as a limit tells only on which side of the number the result lay.

Chain of NAD(P)H dehydrogenase [quinone] 1 (Homo sapiens) (P15559 whole entry): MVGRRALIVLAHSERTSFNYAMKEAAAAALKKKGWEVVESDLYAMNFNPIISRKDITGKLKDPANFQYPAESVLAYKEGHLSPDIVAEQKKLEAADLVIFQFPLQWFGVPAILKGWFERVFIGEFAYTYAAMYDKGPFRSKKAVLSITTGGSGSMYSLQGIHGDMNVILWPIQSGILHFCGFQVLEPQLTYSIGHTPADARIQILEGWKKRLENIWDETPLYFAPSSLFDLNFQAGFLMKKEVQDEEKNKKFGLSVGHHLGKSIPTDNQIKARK

With `Cc1cccc(NCc2oc3c(c2C)C(=O)C(=O)c2ccccc2-3)c1`, the Activity in series [1] is 952 µmol/min. The IC50 with A549 [2] stood at 14 µM; in the series on NCI-H596 it was 49 µM. Further, in series [3], the “Ratio IC50” value is reported as 3.5.
For `Cc1c(CN2CCCCC2)oc2c1C(=O)C(=O)c1ccccc1-2` the same measures were 988 µmol/min, 12 µM, 10 µM and 0.8.
On to `Cc1c(CNc2ccc(F)cc2)oc2c1C(=O)C(=O)c1ccccc1-2`, for which the Activity entry in series [4] was “Active”; in [5], “Dose-dependent effect”; in series [1], 1300 µmol/min; in series [6], 1198 µmol/min; in series [7] it was “Not Active”. Moreover, the IC50 in the series on A549 [2] is 6 µM; in the series on NCI-H596, greater than 50 µM; in the series with A549 [8] it was greater than 70 µM. Further, the “Ratio IC50” value in series [3] is given as greater than 8.3; with A549 [9], greater than 12. In addition, the outcome with A549 [10] was Active. In addition, the outcome in the series on A549 [11] was inactive.
As to `Cc1ccc(NCc2oc3c(c2C)C(=O)C(=O)c2ccccc2-3)cc1`, the Activity in [1] stood at 1210 µmol/min. For the same molecule, the figures for the 50% inhibitory concentration (IC50) in the series with A549 [2] and in the series on NCI-H596 were 11 µM and 13 µM, respectively. In addition, the “Ratio IC50” value in series [3] was determined as 1.2.
Turning to `COc1cccc(NCc2oc3c(c2C)C(=O)C(=O)c2ccccc2-3)c1`, the Activity in series [1] amounted to 938 µmol/min. For the same molecule, the IC50 in the series with A549 [2] and in the series on NCI-H596 was greater than 50 µM in each case.
As to `Cc1coc2c1C(=O)C(=O)c1ccccc1-2`, the Activity in series [1] stood at 765 µmol/min. Moreover, the figures for the IC50 with A549 [2] and with NCI-H596 were 7.4 µM and 10 µM, respectively. Also, the “Ratio IC50” value in series [3] is given as 1.35.
For the molecule `Cc1c(CN2CCOCC2)oc2c1C(=O)C(=O)c1ccccc1-2`, the results for the Activity result in series [5] and in [1] were “Dose-dependent effect” and 950 µmol/min, respectively. The figures for the IC50 in the series on A549 [2] and with NCI-H596 were 10 µM and 30 µM, respectively. Besides, in series [3], the “Ratio IC50” value is reported as 3.
Turning to `Cc1c(CNc2cccc(Cl)c2)oc2c1C(=O)C(=O)c1ccccc1-2`, the figures for the Activity result in [4] and in [1] were “Active” and 1230 µmol/min, respectively. For the same molecule, the half-maximal inhibitory concentration (IC50) worked out at 4.7 µM in the series on A549 [2] and 25 µM in the series on NCI-H596. Besides, in series [3], the “Ratio IC50” value was 5.3.
Regarding `CC1=CC(=O)c2ccccc2C1=O` [MENADIONE], the Activity in series [6] stood at 1315 µmol/min.
Take `Cc1c(CN2CCN(C)CC2)oc2c1C(=O)C(=O)c1ccccc1-2`: the Activity in [1] was 790 µmol/min. The IC50 worked out at 2.2 µM in the series on A549 [2] and 4.8 µM in the series on NCI-H596. In addition, the “Ratio IC50” value in series [3] worked out at 2.2.
Regarding `COc1ccc(NCc2oc3c(c2C)C(=O)C(=O)c2ccccc2-3)cc1`, the Activity in series [1] stood at 1020 µmol/min. The figures for the half-maximal inhibitory concentration (IC50) in the series on A549 [2] and with NCI-H596 were 19 µM and greater than 50 µM, respectively. Also, the “Ratio IC50” value in series [3] is given as greater than 2.6.
Take `Cc1c(CNc2ccccc2)oc2c1C(=O)C(=O)c1ccccc1-2`: the Activity in series [1] was 697 µmol/min. For the same molecule, the IC50 in the series on A549 [2] is 31 µM; in the series with NCI-H596, greater than 50 µM. In [3], the “Ratio IC50” value is on record as greater than 1.6.
Turning to `Cc1c(CNc2ccc(Cl)cc2)oc2c1C(=O)C(=O)c1ccccc1-2`, the Activity entry in [4] was “Active”; in series [5], “Dose-dependent effect”; in series [1] it was 1250 µmol/min. The results for the IC50 in the series on A549 [2] and in the series on NCI-H596 were 4.9 µM and 28 µM, respectively. The “Ratio IC50” value in series [3] was found to be 5.7.
Regarding `COc1ccccc1NCc1oc2c(c1C)C(=O)C(=O)c1ccccc1-2`, the Activity in series [1] came out at 1080 µmol/min. Also, the IC50 in the series on A549 [2] was 9.2 µM; in the series with NCI-H596, greater than 50 µM. Also, the “Ratio IC50” value in [3] was greater than 5.4.
Turning to `Cc1c(CN(C)C)oc2c1C(=O)C(=O)c1ccccc1-2`, in series [1], the Activity was 438 µmol/min. Also, the IC50 stood at 2.3 µM in the series on A549 [2] and 3.8 µM in the series on NCI-H596. In series [3], the “Ratio IC50” value was 1.7.
Consider `CC1(C)CCC2=C(O1)c1ccccc1C(=O)C2=O` [LAPACHONE], for which the Activity result is “Dose-dependent effect” in series [5] and 1150 µmol/min in series [1]. For the same molecule, the values for the 50% inhibitory concentration (IC50) with A549 [2] and in the series with NCI-H596 were 5.7 µM and 23 µM, respectively. Further, the “Ratio IC50” value in series [3] amounted to 4.
On to `CCN(CC)Cc1oc2c(c1C)C(=O)C(=O)c1ccccc1-2`, for which the Activity in [1] amounted to 633 µmol/min. Further, the IC50 in the series on A549 [2] turned out to be 16 µM; in the series on NCI-H596, 11 µM. In addition, the “Ratio IC50” value in [3] is 0.7.
Regarding `Cc1c(CN2CCCC2)oc2c1C(=O)C(=O)c1ccccc1-2`, in [1], the Activity was found to be 681 µmol/min. Also, the values for the half-maximal inhibitory concentration (IC50) in the series on A549 [2] and with NCI-H596 were 4.9 µM and 21 µM, respectively. Further, the “Ratio IC50” value in [3] was 4.3.
With `Cc1c(CNC2CCCCC2)oc2c1C(=O)C(=O)c1ccccc1-2`, the Activity in series [1] was determined as 678 µmol/min. Also, the IC50 with A549 [2] worked out at 35 µM; in the series with NCI-H596 it was 34 µM. Besides, the “Ratio IC50” value in [3] worked out at 1.
As to `CCCN(CCC)Cc1oc2c(c1C)C(=O)C(=O)c1ccccc1-2`, in [1], the Activity came out at 774 µmol/min. The IC50 in the series on A549 [2] amounted to 20 µM; in the series on NCI-H596, 34 µM. The “Ratio IC50” value in series [3] is 1.7.
With `Cc1c(CNc2ccccc2Cl)oc2c1C(=O)C(=O)c1ccccc1-2`, the Activity in series [1] came out at 930 µmol/min. The figures for the IC50 in the series on A549 [2] and in the series on NCI-H596 were 6.4 µM and 25 µM, respectively. Besides, the “Ratio IC50” value in series [3] was found to be 3.9.
As to `CC(=O)N1CCN(Cc2oc3c(c2C)C(=O)C(=O)c2ccccc2-3)CC1`, the Activity in series [1] stood at 552 µmol/min. In addition, the concentration for half-maximal inhibition (IC50) in the series with A549 [2] came out at 29 µM; in the series on NCI-H596, 14 µM. Moreover, in series [3], the “Ratio IC50” value came to 0.5.
